The source of these data is ChEMBL document CHEMBL5038583, “Highly Potent and Selective Butyrylcholinesterase Inhibitors for Cognitive Improvement and Neuroprotection” (J Med Chem, 2021).

pIC50: −log10 of the molar value. The source made the active and inactive calls.

Series [1] concerns BV-2. The series can be described thus: Anti-inflammatory activity against mouse BV-2 cells assessed as blocked of LPS-induced increased ROS production by measuring green fluorescence preincubated for 1 hr by DCFH-DA staining based fluorescence microscopy. Format: functional, cell-based. An outline of the steps:
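BV2 cells seeded at 1 × 10⁴ per well and grown 24 h at 37 °C. Compounds at various concentrations for 1 h, then LPS 2.5 μg/mL for 24 h. Washed in PBS, loaded with DCFH-DA 5 μM (final) for 30 min, washed three times. Intracellular ROS taken as green fluorescence intensity by inverted fluorescence microscopy, exposure fixed at 10.2 ms.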

Series [2] in a line: Ratio of drug concentration in brain to plasma of ICR mouse at 10 mg/kg, po measured after 4 hrs. The format is ADME, organism-based. Summed up:
(§1)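 ICR mice given 10 mg/kg orally in 5% DMSO/40% PEG400/55% saline (1 mg/mL). Blood (retro-orbital) and brain collected at 30, 60, 120 and 240 min. Brain homogenized in 2 volumes PBS, extracted with ethyl acetate, dried and reconstituted in mobile phase. Plasma processed as in the rat study; LC/MS/MS. Brain/plasma ratios from exposures, AUC(B) vs AUC(P).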

The test system of series [3] is Mus musculus. The series can be described thus: Anti-alzheimer activity in amyloid beta(1 to 42)-induced ICR mouse model of cognitive impairment assessed as enhanced alternation performance by measuring total number of arm entries at 15 mg/kg, ig administered at days 2 to 14 and measured on day 15 by Y-maze test. Format: functional. An outline of the steps:
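Oligomerized Aβ1-42 (10 μg per mouse, icv) given on day 1; saline icv for sham. Dosing 15 mg/kg ig on days 2−14 (donepezil as positive control), n = 8. Spontaneous alternation read on day 15 in a three-arm grey PVC Y maze, arms at 120°. Mean SD.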

The nature of series [4]: AUC (0 to infinity) in overnight fasted Sprague-Dawley rat at 10 mg/kg, iv measured upto 1440 mins by LC/MS/MS analysis. The format is ADME, organism-based. Further details: route intravenous, dose 10 mg/kg, time <=1440. As to conditions: in vivo, 24 h. An outline of the steps: (§2)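 Male SD rats (180−220 g), n = 8 per route, fasted overnight with water available. Single 10 mg/kg dose p.o. or i.v. in DMSO/PEG400/saline (10:80:10). Retro-orbital blood taken into heparinized tubes at 1–1440 min. Plasma precipitated with methanol containing theophylline internal standard, then LC/MS/MS against a blank-plasma standard curve. Parameters from noncompartmental extravascular analysis; mean ± SD.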

A short description of series [5]: AUC (0 to t) in ICR mouse brain at 10 mg/kg, po measured upto 240 mins. The format is ADME, organism-based. Also noted: route oral, dose 10 mg/kg, time <=240. An outline of the steps:
as §1

Series [6] can be described thus: Tmax in overnight fasted Sprague-Dawley rat at 10 mg/kg, iv measured upto 1440 mins by LC/MS/MS analysis. The format is ADME, organism-based. The note with it: in vivo. Summed up:
as §2

Series [7] is described as follows: Ratio of drug concentration in brain to plasma of ICR mouse at 10 mg/kg, po measured after 0.5 hrs. The format is ADME, organism-based. Summed up:
as §1

Series [8] relates to Mus musculus. Description: Antialzheimer activity in ICR mouse assessed as reduction in scopolamine-induced cognitive impairment at 30 mg/kg, ig administered for 10 consecutive days by Morris water maze test. The format is functional, organism-based. The note with it: time 10.0 day. An outline of the steps: (§3)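 Male ICR mice (8−10 weeks, 18−20 g), n = 8 per group. Compound at 15 or 30 mg/kg intragastric in DMSO/saline (10:90), given 30 min before scopolamine 3 mg/kg i.p., for 10 consecutive days; tacrine 15 mg/kg as reference. Morris water maze: 5 days of training, probe trial on day 6 with platform removed. Escape latency and trajectory recorded; mean ± SD.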

The nature of series [9]: Metabolic stability in human liver microsomes assessed as half life at 1 uM measured upto 45 mins in presence of NADPH by LC/MS/MS analysis. Format: ADME, Microsome. An outline of the steps: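 Human liver microsomes 0.5 mg/mL, compound 1 μM final, NADPH 2 mM, at 37 °C. Reactions stopped at 0, 5, 15, 30 and 45 min with acetonitrile containing imipramine internal standard. LC/MS/MS quantitation relative to 0 min; initial rates used for t1/2 and intrinsic clearance; ketanserin as assay control. Mean of two independent experiments.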

Series [10] relates to HepG2. Description: Cytotoxicity against human HepG2 cells assessed as reduction in cell viability incubated for 24 hrs by MTT assay. Format: functional, cell-based. As to conditions: HepG2, 24 h. Summed up: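 Cells seeded at 1 × 10⁴/well in DMEM with 10% FBS and left overnight, then given compound (DMSO stock diluted in DMEM) for 24 h at 37 °C. MTT added for 4 h, formazan dissolved in DMSO, absorbance read at 492 nm. Viability taken as OD treated/OD DMEM × 100%; IC50 from three independent experiments, mean SD.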

The nature of series [11]: Cmax in ICR mouse plasma at 10 mg/kg, po measured upto 240 mins. Format: ADME, organism-based. Further details: route oral, dose 10 mg/kg, time <=240. Summed up:
as §1

Series [12] is described as follows: Acute toxicity in ICR mouse assessed as animal death at […]. As to conditions: in vivo, po, 1000 mg/kg, 336 h.
The test system of series [13] is Mus musculus. The series can be described thus: Antialzheimer activity in scopolamine-induced ICR mouse model of cognitive impairment assessed as reduction in escape latency at 30 mg/kg, ig administered for 10 consecutive days by Morris water maze test. Format: functional, organism-based. An outline of the steps: as §3
Series [14] is described as follows: Cmax in ICR mouse brain at 10 mg/kg, po measured upto 240 mins. The format is ADME, organism-based. Further details: route oral, dose 10 mg/kg, time <=240. Summed up:
as §1

Series [15] in a line: Ratio of drug concentration in brain to plasma of ICR mouse at 10 mg/kg, po measured after 2 hrs. Format: ADME, organism-based. Summed up: as §1
Series [16] has as its target Cholinesterase (Homo sapiens, UniProt P06276). Description: Inhibition of human serum BChE using butyrylthiocholine iodide as substrate preincubated for 20 mins followed by substrate addition and measured after 2 mins by DTNB-reagent based Ellman's method. Summed up:
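hBChE at 0.015 units/mL with DTNB in phosphate buffer pH 8.0, preincubated 20 min at room temperature with at least six concentrations (10⁻⁴−10⁻⁹). Butyrylthiocholine iodide (0.075 M solution) added; A412 read after 2 min at 25 °C. IC50 from % activity vs log concentration; triplicates in at least three runs.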
In general terms: Ellman's reagent forms a yellow product with free thiols.

Series [17] can be described thus: Ratio of Cmax in brain to plasma of ICR mouse at 10 mg/kg, po measured upto 240 mins. Format: ADME, organism-based. Summed up: as §1
A short description of series [18]: AUC (0 to t) in overnight fasted Sprague-Dawley rat at 10 mg/kg, iv measured upto 1440 mins by LC/MS/MS analysis. Format: ADME, organism-based. Also noted: route intravenous, dose 10 mg/kg, time <=1440. As to conditions: in vivo, 24 h. An outline of the steps:
as §2

Series [19] deals with Mus musculus. Description: Anti-alzheimer activity in scopolamine-induced ICR mouse model of cognitive impairment assessed as simplification of trajectories at 30 mg/kg, ig administered for 10 consecutive days by Morris water maze test. Format: functional, organism-based. An outline of the steps: as §3
Series [20] has as its system SH-SY5Y. Description: Neuroprotective activity against H2O2-induced cytotoxicity in human SH-SY5Y cells pretreated for 2 hrs followed by H2O2 stimulation and measured after 24 hrs by MTT assay. The note with it: dose 2.5-10 µM, time 26.0 hrs. Format: functional, cell-based. Summed up: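 SH-SY5Y cells seeded at 5000 per well and grown 24 h. Pretreated 2 h with compound (2.5 or 10 μM, diluted in DMEM from 10⁻¹ M DMSO stock), then H₂O₂ 200 μM, glutamate 20 mM or aggregated Aβ1-42 15 μM for 24 h. MTT added for 4 h, formazan dissolved in DMSO, absorbance read at 492 nm. Viability relative to untreated control; mean ± SEM, n = 3.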
On the technique in general: Tetrazolium dyes change colour on reduction, which living cells bring about.

Sequence of Cholinesterase (P06276 whole entry): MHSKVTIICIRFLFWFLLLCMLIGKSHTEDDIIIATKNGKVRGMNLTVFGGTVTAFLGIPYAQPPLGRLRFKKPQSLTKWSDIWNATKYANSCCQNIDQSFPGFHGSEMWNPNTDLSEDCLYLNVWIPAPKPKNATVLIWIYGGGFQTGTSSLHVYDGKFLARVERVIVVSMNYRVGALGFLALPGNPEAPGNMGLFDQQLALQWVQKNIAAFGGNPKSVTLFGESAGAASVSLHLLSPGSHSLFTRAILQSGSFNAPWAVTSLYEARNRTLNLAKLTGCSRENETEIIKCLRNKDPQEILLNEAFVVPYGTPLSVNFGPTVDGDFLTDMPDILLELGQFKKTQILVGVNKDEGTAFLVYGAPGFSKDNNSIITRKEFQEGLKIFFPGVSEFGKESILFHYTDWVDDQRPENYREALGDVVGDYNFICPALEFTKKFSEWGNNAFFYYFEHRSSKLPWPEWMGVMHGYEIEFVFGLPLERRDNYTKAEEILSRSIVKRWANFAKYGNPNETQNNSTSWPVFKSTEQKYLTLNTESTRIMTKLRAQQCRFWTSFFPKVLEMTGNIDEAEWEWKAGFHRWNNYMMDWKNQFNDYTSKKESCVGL

One may read the Kp as tissue or fluid exposure divided by exposure in the circulation. Usually AUC stands for concentration integrated over time. A high value points to more exposure. A word on the AUC(0-t): it is the area under the concentration-time curve up to a stated or last time point. Higher therefore signals more exposure. In general, Tmax refers to the time from dosing to the highest level. The term half-life denotes the time needed for the level to fall by half in the phase considered. As a reminder, the pIC50 is −log10 of the IC50, conventionally taken in molar units. The term Cmax denotes the highest concentration seen after dosing. On to `Nc1nonc1-c1nc2ccccc2n1CC(=O)Nc1cnc2ccccc2c1`, for which the result in [1], in series [3], in series [8], in series [13] and in series [19] was Active. For the same molecule, the Kp at 4 h in series [2] was 1.54; in [17], 0.24. The AUC in [4] was found to be 1092.11 ng·h/mL. The same molecule registered an AUC(0-t) at 4 h in series [5] of 34.1 ng·h/mL. Moreover, the Tmax in series [6] was determined as 1.02 min. Besides, the Kp at 0.5 h in [7] turned out to be 1.54. In series [9], the half-life at 1 µM was found to be 2.65 h. For the same molecule, the pIC50 was 4.07 in series [10] and 7.80 in series [16]. Besides, the Cmax in series [11] came out at 49.9 ng/mL; in series [14], 12.1 ng/mL. Also, the Activity result in series [12] was “Non-Toxic”; in [20] it was “Dose-Dependent Effect”. Also, the Kp at 2 h in [15] was found to be 2.43. In series [18], this molecule showed an AUCt of 859.64 ng·h/mL.
